ChEMBL document CHEMBL1130131, “12,13-isotaxanes: synthesis of new potent analogs and X-ray crystallographic confirmation of structure” (J Med Chem, 1997)

How the values were obtained:
Mus musculus [1] = experiment: % T/C(is ratio of median survival time in the group receiving the optimal dose to median survival time in the vehicle control group X 100.) is measured in B16 melanoma cells at the dose of 50 ng/kg on the days 1 and 3(experiment 2); type: functional
In short: (§1)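 B6D2F1 mice bearing intraperitoneally implanted B16 melanoma (method adapted from earlier work); test agent given iv on days 1 and 3, optimal total dose reported in ng/kg. %T/C = median survival time of the optimal-dose group divided by median survival time of the vehicle control group × 100. Values are individual results from two separate experiments.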

A2780 = experiment: Concentration of compound to inhibit the growth of human A2780 ovarian carcinoma cells(in vitro); type: functional, cell-based
Mus musculus [2] = experiment: % T/C(is ratio of median survival time in the group receiving the optimal dose to median survival time in the vehicle control group X 100.) is measured in B16 melanoma cells at the dose of 50 ng/kg on the days 1 and 3(experiment 1); type: functional; in short: as §1
B16 = experiment: Concentration inducing 20% mitotic index for mitotic block in murine B16 melanoma cells; type: functional, Mus musculus
In short: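 B16 melanoma cells were treated in culture, and mitotic index was measured by a method adapted from earlier work. The value is the drug concentration giving a 20% mitotic index.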

Mus musculus [3] = experiment: % T/C was measured in B6D2F1 mice bearing ip-implanted B16 melanoma cells at the dose of 100n g/kg on the days 1 and 3; type: functional
In short: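 B6D2F1 mice bearing intraperitoneally implanted B16 melanoma received compound iv on days 1 and 3, with the total dose stated. %T/C = median survival time at the optimal dose ÷ median survival time of vehicle-treated controls × 100. The method was adapted from earlier work.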

| Compound | T/C (Mus musculus [1]) | IC50 (A2780) | T/C (Mus musculus [2]) | Concentration giving 20% mitotic index (B16) | T/C (Mus musculus [3]) |
| --- | --- | --- | --- | --- | --- |
| CC(=O)O[C@H]1C(=O)[C@]2(C)C=CC3OC[C@@]3(OC(C)=O)C2[C@H](OC(=O)c2ccccc2)[C@]2(O)CC(OC(=O)[C@H](O)[C@@H](NC(=O)OC(C)(C)C)c3ccccc3)=C(C)C1C2(C)C (some centres undefined) | 181% | 1.2 nM | 181% | 10 nM |  |
| CC(=O)O[C@@]12COC1C[C@@H]1C[C@@]13C(=O)[C@H](O)C1C(C)=C(OC(=O)[C@H](O)[C@@H](NC(=O)OC(C)(C)C)c4ccccc4)C[C@@](O)([C@@H](OC(=O)c4ccccc4)C23)C1(C)C (some centres undefined) | 210% | 1.9 nM | 184% | 7 nM |  |
| CC(=O)O[C@H]1C(=O)[C@]2(C)C=CC3OC[C@@]3(OC(C)=O)C2[C@H](OC(=O)c2ccccc2)[C@]2(O)CC(OC(=O)[C@H](O)[C@@H](NC(=O)NC(C)(C)C)c3ccccc3)=C(C)C1C2(C)C (some centres undefined) | 241% | 0.5 nM | 232% | 10 nM |  |
| CC(=O)O[C@H]1C(=O)[C@]23C[C@H]2CC2OC[C@@]2(OC(C)=O)C3[C@H](OC(=O)c2ccccc2)[C@]2(O)CC(OC(=O)[C@H](O)[C@@H](NC(=O)NC(C)(C)C)c3ccccc3)=C(C)C1C2(C)C (some centres undefined) | 225% | 0.6 nM | 213% | 10 nM |  |
| CC(=O)O[C@@]12CO[C@@H]1C[C@H](O)[C@@]1(C)C(=O)[C@H](O)C3=C(C)[C@@H](OC(=O)[C@H](O)[C@@H](NC(=O)OC(C)(C)C)c4ccccc4)C[C@@](O)([C@@H](OC(=O)c4ccccc4)[C@H]21)C3(C)C.O.O.O [DOCETAXEL] |  | 1.8 nM |  | 15 nM | 177% |
